Calls of active or inactive are those of the source.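 How the source made its calls: active means growth inhibition of at least 50% in any replicate; inactive means growth inhibition below 50% in every replicate.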

The source of these data is PubChem BioAssay AID720736 (The Scripps Research Institute Molecular Screening Center, 2013).

A short description of this experiment: P. falciparum blood-stage growth inhibition, late-stage follow-up, M18AAP inhibitor project, cell-based, radiolabel, 3D7, RBCs, Set2 (AID 720736). The settings on record: P. falciparum 3D7 in RBCs, 3H-hypoxanthine incorporation, 48 h, at 10 µM, stronger effect = higher value. Put shortly:
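Detection – 3H-hypoxanthine uptake by beta counting · Assay system – P. falciparum 3D7-infected RBCs · Control set – vehicle-treated parasites and uninfected RBCs · Schedule – 48 h exposure, 37 °C, 5% O2/5% CO2/90% N2 · Doses – single compound dose of 10 µM, DMSO at most 1% · Medium – hypoxanthine-free RPMI, 10% serum · Evaluation – % growth inhibition versus vehicle-treated parasites, background-subtracted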

As to `Oc1ccc(CCCNc2c3ccccc3nc3ccccc23)cc1O`, the growth inhibition is, setting by setting: (run 1) 91%; (run 2) 93%. `COc1ccc(CCN(C)c2c3ccccc3nc3ccccc23)cc1OC`: under “run 2”, the growth inhibition was 98%.

Regarding `COc1ccc(CCCN2CCN(C)CC2)cc1OC`, for the setting “run 1”, the growth inhibition is 0% (inactive). On to `COc1ccc(CCN2CCN(C)CC2)cc1OC`, for which the growth inhibition was 0% (inactive) (run 1) and 5% (inactive) (run 2).

As to `CCOc1ccc2nccc(NCCc3ccc(OC)c(OC)c3)c2c1`, the growth inhibition (run 1) was 72%.

For `COc1ccc(CCCNc2c3c(nc4ccccc24)CCCC3)cc1OC`, under “run 1”, the growth inhibition was 4% (inactive).

`Oc1ccc(CCNc2c3c(nc4ccccc24)CCCC3)cc1O`: the growth inhibition (run 1) was 90% and the growth inhibition (run 2) is 95%. In the case of `COc1ccc(C2CCN(c3ccnc4ccccc34)CC2)cc1OC`, the growth inhibition (run 1) is 1% (inactive). `Cc1c(OCc2ccccc2)c(=O)ccn1CCNc1c2ccccc2nc2ccccc12`: the growth inhibition (run 1) is 94% and the growth inhibition (run 2) is 99%. `Oc1ccc(C2CCN(c3ccnc4ccccc34)CC2)cc1O`: the growth inhibition (run 1) is 76%.

For the compound `COc1ccc(CCNC(=O)c2cc(C)ccc2N)cc1OC`, the growth inhibition (run 1) is 0% (inactive).

As to `CCN(CC)Cc1cc(Nc2ccnc3cc(Cl)ccc23)ccc1O`, the growth inhibition (run 1) was 98%. As for `Oc1ccc(CCNc2cncc3ccccc23)cc1O`, the growth inhibition (run 1) is 38% (inactive) and the growth inhibition (run 2) is 27% (inactive). As to `COc1cc(Br)c(CCNc2ccnc3ccccc23)cc1OC`, the growth inhibition (run 1) is 90%. Same read-out and setting: the same measure for `CCN(CCc1ccc(O)c(O)c1)c1c2ccccc2nc2ccccc12`: 20% (inactive).

For the compound `CN(CCc1ccc(O)c(O)c1)c1ncnc2ccccc12`, the growth inhibition (run 1) was 1% (inactive). On to `COc1ccc(CCN2CCc3ccccc3C2)cc1OC`, for which the growth inhibition reads like this: (run 1) 0% (inactive); (run 2) 3% (inactive). For `COc1ccc(CCNc2ccc3ccccc3c2)cc1OC`, in that order: 0% (inactive) and 3% (inactive). Turning to `COc1ccc(CCN(C)c2ccnc3cc(Cl)ccc23)cc1OC`, the growth inhibition was 97% (run 1) and 92% (run 2). Take `CN(CCc1ccc(O)c(O)c1)c1ccnc2ccccc12`: the growth inhibition runs as follows: (run 1) 91%; (run 2) 95%. For `Oc1ccc(CCNc2cccc3ccccc23)cc1O` the same measures were 16% (inactive) and 22% (inactive). `COc1ccc(CCNc2ccnc3c(C)cccc23)cc1OC`: for the setting “run 1”, the growth inhibition is 20% (inactive). Turning to `COc1ccc(CCNc2c3c(nc4ccc(C)cc24)CCCC3)cc1OC`, the growth inhibition (run 1) is 27% (inactive). As to `COc1ccc(CCNc2c3c(nc4ccccc24)CCCC3)cc1OC`, the growth inhibition was 38% (inactive) (run 1) and 55% (run 2).

Consider `Oc1ccc(C2CCCN(c3ccnc4ccccc34)C2)cc1O` (stereo unspecified), for which the growth inhibition (run 1) was 50%. Turning to `CN1CCN(CCc2ccc(O)c(O)c2)CC1`, the growth inhibition was 4% (inactive) (run 1) and 0% (inactive) (run 2).

Take `CC(C)(CNc1ccnc2ccccc12)c1ccc(O)c(O)c1`: under “run 1”, the growth inhibition is 35% (inactive). Turning to `COc1ccc(CCNC2CCN(Cc3ccccc3)CC2)cc1OC`, the growth inhibition (run 1) is 88% and the growth inhibition (run 2) was 93%. For `CN(CCc1ccc(O)c(O)c1)c1ccnc2cc(Cl)ccc12`, for the setting “run 1”, the growth inhibition is 0% (inactive). Regarding `COc1ccc(CCNc2ccncc2)cc1OC`, the growth inhibition (run 1) is 6% (inactive) and the growth inhibition (run 2) was 12% (inactive).

Turning to `COc1ccc(CCN(C)c2ccnc3ccccc23)cc1OC`, the growth inhibition is 95% (run 1) and 94% (run 2). For `Oc1ccc(CCNC(c2ccccc2)c2ccccc2)cc1O`, in that order: 47% (inactive) and 57%.

As for `COc1ccc(CCCN(C)c2c3ccccc3nc3ccccc23)cc1OC`, the growth inhibition (run 1) was 17% (inactive). In the case of `CCN(CCc1ccc(OC)c(OC)c1)c1c2ccccc2nc2ccccc12`, the growth inhibition (run 1) is 18% (inactive).

As to `O=C(O)CCCNc1c2ccccc2nc2ccccc12`, the growth inhibition was 0% (inactive) (run 1) and 15% (inactive) (run 2). As for `COc1ccc(CCNc2c3ccccc3nc3ccccc23)cc1`, the growth inhibition is 100% (run 1) and 98% (run 2). In the case of `COc1ccc(CCNc2cncc3ccccc23)cc1OC`, the growth inhibition (run 1) is 65% and the growth inhibition (run 2) was 63%. For `COc1ccc(CNc2c3ccccc3nc3ccccc23)cc1OC` the same measures were 100% and 99%. For `COc1ccc(CCNc2c3ccccc3nc3ccccc23)cc1OC`, the growth inhibition is 98% (run 1) and 100% (run 2). Take `COc1ccc(CCNc2cccc3ccccc23)cc1OC`: the growth inhibition was 9% (inactive) (run 1) and 20% (inactive) (run 2). Turning to `COc1ccc(CCNc2ccnc3cc(Cl)ccc23)cc1OC`, the growth inhibition (run 1) was 69%. For the compound `Oc1ccc(CCNC2CCN(Cc3ccccc3)CC2)cc1O`, the growth inhibition was 90% (run 1) and 95% (run 2).

In the case of `Oc1ccc(CCNc2ccnc3c(F)cccc23)cc1O`, the growth inhibition (run 1) was 0% (inactive).

Regarding `O=C(O)CCCCNc1c2ccccc2nc2ccccc12`, the growth inhibition by setting is: (run 1) 27% (inactive); (run 2) 20% (inactive).

As to `COc1cc(Br)c(CCNc2c3ccccc3nc3ccccc23)cc1OC`, the growth inhibition (run 1) is 95%. As for `COc1ccc(CCN(C)c2ccncc2)cc1OC`, the growth inhibition (run 1) is 0% (inactive) and the growth inhibition (run 2) is 0% (inactive). Take `COc1ccc(CCNc2ncnc3ccccc23)cc1OC`: the growth inhibition (run 1) was 5% (inactive).

In the case of `CN(CCc1ccc(O)c(O)c1)c1ccncc1`, the growth inhibition (run 1) is 3% (inactive) and the growth inhibition (run 2) is 13% (inactive). For `Oc1ccc(CCN2CCc3ccccc3C2)cc1O` the same measures were 52% and 62%. As for `NCCNc1c2ccccc2nc2ccccc12`, the growth inhibition is, setting by setting: (run 1) 100%; (run 2) 99%.

Consider `COc1ccc(CCNc2ccnc3c(F)cccc23)cc1OC`, for which the growth inhibition (run 1) is 26% (inactive). In the case of `COc1cc(Br)c(CCNc2c3c(nc4ccccc24)CCCC3)cc1OC`, the growth inhibition (run 1) was 96%. In the case of `Cc1cccc2c(NCCc3ccc(O)c(O)c3)ccnc12`, under “run 1”, the growth inhibition is 56%.

Turning to `COc1ccc(CCN(C)c2ccnc3c(C)cccc23)cc1OC`, for the setting “run 1”, the growth inhibition is 5% (inactive). As to `Oc1ccc(CCNc2c3ccccc3nc3ccccc23)cc1`, the growth inhibition was 95% (run 1) and 95% (run 2).

As for `Oc1ccc(CCCNc2c3c(nc4ccccc24)CCCC3)cc1O`, under “run 1”, the growth inhibition was 12% (inactive). As for `Cc1cc(N(C)CCc2ccc(O)c(O)c2)c2ccccc2n1`, the growth inhibition (run 1) is 6% (inactive).

On to `COc1ccc(CCNC(c2ccccc2)c2ccccc2)cc1OC`, for which the growth inhibition (run 1) was 0% (inactive).

Turning to `CCOc1ccc2nccc(N(C)CCc3ccc(OC)c(OC)c3)c2c1`, the growth inhibition (run 1) is 15% (inactive). The same measure, in the same setting: as for `COc1ccc(CCN(C)c2ccnc3c(F)cccc23)cc1OC`, the figure is 5% (inactive); as for `COc1ccc(CCNc2cc(C)nc3ccccc23)cc1OC`, 26% (inactive); as for `CN(CCCc1ccc(O)c(O)c1)c1c2ccccc2nc2ccccc12`, 21% (inactive). The same measure, in the same setting: the same measure for `CN(CCCc1ccc(O)c(O)c1)c1ccnc2ccccc12`: 0% (inactive). With `COc1ccc(CCNC2CCN(C)CC2)cc1OC`, the growth inhibition by setting is: (run 1) 0% (inactive); (run 2) 0% (inactive).

As for `Oc1ccc(CCNc2ccc3ccccc3c2)cc1O`, the growth inhibition was 21% (inactive) (run 1) and 18% (inactive) (run 2). For `Cc1nc(NCCc2ccc(O)c(O)c2)c2c3c(sc2n1)CCC3`, the growth inhibition (run 1) is 0% (inactive). For `COc1cccc(CCNc2c3ccccc3nc3ccccc23)c1`, the growth inhibition was 100% (run 1) and 99% (run 2). For `Oc1ccc(CCNc2ccnc3ccccc23)cc1O`, in that order: 89% and 98%.

With `CN(CCc1ccc(O)c(O)c1)c1c2ccccc2nc2ccccc12`, where the note is “run 1”, the growth inhibition was 5% (inactive). The same measure, in the same setting: the same measure for `Cc1cccc2c(N(C)CCc3ccc(O)c(O)c3)ccnc12`: 5% (inactive). As for `CC(Cc1ccc(O)c(O)c1)Nc1ccnc2ccccc12` (stereo unspecified), the growth inhibition (run 1) was 19% (inactive). With `CN(CCc1ccc(O)c(O)c1)c1ccnc2c(F)cccc12`, the growth inhibition (run 1) was 3% (inactive). As to `COc1ccc(CCCNc2c3ccccc3nc3ccccc23)cc1OC`, the growth inhibition is 88% (run 1) and 95% (run 2).

Turning to `COc1ccc(C2CCN(c3ccnc4ccccc34)C2)cc1OC` (stereo unspecified), the growth inhibition (run 1) was 94%.

With `Oc1cccc(CCNc2ccnc3ccccc23)c1O`, the growth inhibition (run 1) is 97%. As for `O=c1ccn(CCNc2c3ccccc3nc3ccccc23)cc1OCc1ccccc1`, the growth inhibition runs as follows: (run 1) 92%; (run 2) 84%. As for `COc1ccc(CCN(C)c2ncnc3ccccc23)cc1OC`, the growth inhibition (run 1) is 3% (inactive).

In the case of `Oc1ccc(C2CCN(c3ccnc4ccccc34)C2)cc1O` (stereo unspecified), the growth inhibition (run 1) is 95%.

Turning to `CN1CCN(CCCc2ccc(O)c(O)c2)CC1`, the growth inhibition is, setting by setting: (run 1) 5% (inactive); (run 2) 0%.

Take `Oc1ccc(CCNc2ccnc3cc(Cl)ccc23)cc1O`: the growth inhibition (run 1) is 92%.
